# Test results as given in ChEMBL document CHEMBL1146878, “A novel class of AMPA receptor allosteric modulators. Part 1: design, synthesis, and SAR of 3-aryl-4-cyano-5-substituted-heteroaryl-2-carboxylic acid derivatives” (Bioorg Med Chem Lett, 2006).
# Tests used:
# Type in all cases: functional, cell-based
# [1] = biological target: T1, Glutamate receptor 4 (Homo sapiens, UniProt P48058); test: Activity against human GLUR4 flop expressed in HEK293 cells assessed as glutamate-stimulated calcium influx by FLIPR assay
# T1 sequence (P48058 whole entry, canonical isoform): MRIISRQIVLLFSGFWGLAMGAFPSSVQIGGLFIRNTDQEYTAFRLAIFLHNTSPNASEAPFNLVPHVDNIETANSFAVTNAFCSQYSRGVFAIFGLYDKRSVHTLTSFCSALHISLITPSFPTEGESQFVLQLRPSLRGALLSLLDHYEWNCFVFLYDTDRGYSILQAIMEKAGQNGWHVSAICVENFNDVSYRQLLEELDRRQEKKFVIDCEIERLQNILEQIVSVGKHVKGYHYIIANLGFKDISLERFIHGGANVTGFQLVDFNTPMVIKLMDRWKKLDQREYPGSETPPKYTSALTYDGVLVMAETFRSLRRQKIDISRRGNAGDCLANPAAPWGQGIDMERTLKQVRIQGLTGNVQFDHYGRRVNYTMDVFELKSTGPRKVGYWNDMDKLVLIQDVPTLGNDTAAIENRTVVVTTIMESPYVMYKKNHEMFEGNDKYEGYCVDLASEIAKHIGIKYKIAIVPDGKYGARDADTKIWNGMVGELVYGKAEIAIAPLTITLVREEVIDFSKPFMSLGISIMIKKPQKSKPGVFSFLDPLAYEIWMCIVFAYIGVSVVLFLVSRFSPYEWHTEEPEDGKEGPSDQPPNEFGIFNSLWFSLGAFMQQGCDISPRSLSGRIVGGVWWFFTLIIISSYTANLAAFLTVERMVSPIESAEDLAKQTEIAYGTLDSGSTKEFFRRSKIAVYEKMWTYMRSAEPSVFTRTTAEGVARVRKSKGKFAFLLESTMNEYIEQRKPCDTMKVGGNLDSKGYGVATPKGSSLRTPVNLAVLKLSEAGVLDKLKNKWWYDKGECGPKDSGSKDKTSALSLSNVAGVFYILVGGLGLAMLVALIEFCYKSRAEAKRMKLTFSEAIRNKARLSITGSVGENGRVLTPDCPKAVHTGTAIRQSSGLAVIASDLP
# In short: (§1)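 Stably transfected HEK-293 cells expressing homomeric GluR4 (flip or flop splice form) loaded with 8 µM Fluo3-AM for 60 min in HEPES-buffered saline (5 mM CaCl2, 5.5 mM glucose). Compounds from DMSO (0.1–3 µM) co-applied with 100 µM glutamate; calcium influx read by FLIPR. Duplicate 10-point curves; response expressed as % of 100 µM cyclothiazide, EC50 calculated.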
# [2] = biological target: T1, Glutamate receptor 4; test: Activity against human GLUR4 flip expressed in HEK293 cells assessed as glutamate-stimulated calcium influx by FLIPR assay; in short: as §1
# [3] = biological target: T2, Glutamate receptor 2 (Homo sapiens, UniProt P42262); test: Activity against human GLUR2 flop expressed in HEK293 cells assessed as glutamate-stimulated calcium influx by FLIPR assay
# T2 sequence (P42262 whole entry): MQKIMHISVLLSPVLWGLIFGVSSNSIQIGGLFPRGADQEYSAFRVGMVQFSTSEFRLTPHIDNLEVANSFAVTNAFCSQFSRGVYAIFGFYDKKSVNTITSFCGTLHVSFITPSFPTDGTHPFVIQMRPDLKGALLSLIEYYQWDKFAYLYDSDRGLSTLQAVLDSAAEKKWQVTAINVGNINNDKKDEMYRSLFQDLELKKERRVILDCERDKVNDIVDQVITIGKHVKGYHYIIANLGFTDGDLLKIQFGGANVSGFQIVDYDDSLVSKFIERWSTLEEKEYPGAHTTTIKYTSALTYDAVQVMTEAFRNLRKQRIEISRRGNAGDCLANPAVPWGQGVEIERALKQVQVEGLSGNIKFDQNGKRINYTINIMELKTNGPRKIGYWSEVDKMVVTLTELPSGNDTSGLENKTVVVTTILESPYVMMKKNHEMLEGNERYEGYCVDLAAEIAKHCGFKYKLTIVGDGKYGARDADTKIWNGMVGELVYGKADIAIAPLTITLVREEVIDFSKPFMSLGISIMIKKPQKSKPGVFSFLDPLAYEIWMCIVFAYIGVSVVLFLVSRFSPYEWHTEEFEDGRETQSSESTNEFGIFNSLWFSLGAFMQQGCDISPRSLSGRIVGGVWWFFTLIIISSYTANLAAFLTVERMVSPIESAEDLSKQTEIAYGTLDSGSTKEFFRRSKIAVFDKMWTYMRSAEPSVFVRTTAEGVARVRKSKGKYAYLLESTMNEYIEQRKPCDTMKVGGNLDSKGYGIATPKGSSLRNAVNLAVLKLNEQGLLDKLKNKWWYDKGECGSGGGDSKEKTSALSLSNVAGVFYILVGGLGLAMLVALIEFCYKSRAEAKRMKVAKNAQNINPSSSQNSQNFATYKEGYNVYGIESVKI
# [4] = biological target: T2, Glutamate receptor 2; test: Activity against human GLUR2 flip expressed in HEK293 cells assessed as glutamate-stimulated calcium influx by FLIPR assay
Compound,EC50 [1] [µM],EC50 [2] [µM],EC50 [3] [µM],EC50 [4] [µM]
CC(C)(C)c1ccc(-c2c(C(=O)O)sc(Sc3ccccc3)c2C#N)cc1,> 3,> 3,,
CCc1sc(C(=O)O)c(-c2ccc(C(C)(C)C)cc2)c1C#N,1.22,0.183,0.216,0.047
CSc1sc(C(=O)O)c(-c2ccc(-c3ccccc3)cc2)c1C#N,> 3,0.795,,
CSc1c(C#N)c(-c2ccc(C(C)(C)C)cc2)c(C(=O)O)n1C,1.42,0.554,0.663,0.684
CCOC(=O)c1sc(SC)c(C#N)c1-c1ccc(C(C)(C)C)cc1,> 3,> 3,> 3,> 3
CC(C)(C)c1ccc(-c2c(C#N)csc2C(=O)O)cc1,> 3,> 3,> 3,> 3
CC(CNS(=O)(=O)C(C)C)c1ccc(-c2ccc(C#N)cc2)cc1 (stereo not given),1.06,0.42,1.91,0.559

# The next lines start with results.
EC50 [1] [µM],EC50 [2] [µM],Compound,EC50 [3] [µM],EC50 [4] [µM]
> 3,1.87,CC(C)Sc1sc(C(=O)O)c(-c2ccc(C(C)(C)C)cc2)c1C#N,,
0.488,0.273,CC(C)(C)c1ccc(-c2c(C(=O)O)sc(C(F)(F)F)c2C#N)cc1,0.231,0.078
> 3,0.44,CCSc1sc(C(=O)O)c(-c2ccc(C(C)(C)C)cc2)c1C#N,,
> 3,1.98,CSc1oc(C(=O)O)c(-c2ccc(C(C)(C)C)cc2)c1C#N,,
> 3,0.629,CC(C)(C)c1ccc(-c2c(C(=O)O)sc(S(C)(=O)=O)c2C#N)cc1,1.81,0.333
> 3,0.474,CN(C)c1sc(C(=O)O)c(-c2ccc(C(C)(C)C)cc2)c1C#N,2.85,0.176
> 3,0.489,C[S+]([O-])c1sc(C(=O)O)c(-c2ccc(C(C)(C)C)cc2)c1C#N (stereo not given),,
> 3,1.01,CC(C)(C)c1ccc(-c2c(C(=O)O)sc(N3CCCC3)c2C#N)cc1,2.43,1.14
> 3,2.89,CCCSc1sc(C(=O)O)c(-c2ccc(C(C)(C)C)cc2)c1C#N,,
